KCNK3 inh = human KCNK3 channel inhibition, primary screen; CHO-KCNK3 thallium flux, FluxOR fluorescence; active compounds read low; O14649; 340,000 compounds, 0.84% hits; AID 602410; B-score at 10 µM;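 active = B-score under library mean minus 4 SD, starting fluorescence ratio at most library mean plus 5 SD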;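 also: more negative B-score means stronger inhibition of thallium flux through KCNK3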
hERG protect = compounds protecting human hERG from proarrhythmic drug block; activation (rescue from dofetilide block), less the hit threshold, % at 10 µM; 310,000 compounds, 0.51% hits; Q12809; AID 1511; CHO-hERG, FluxOR thallium flux, dofetilide IC70 present;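 active = activation above the mean of controls blocked by dofetilide plus 5 SD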;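 also: thallium influx through hERG after potassium depolarization seen as dye fluorescence rise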
KCC2 mod = KCC2 (human) Cl- transport modulation. AID 1456. KCC2 cells, thallium flux FluoZin-2 fluorescence. 190,000 compounds, 2.2% hits. Q9H2X9. B-score of Tl+ flux slope (higher = more flux/activation; lower = inhibition) at 10 µM;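 active = thallium flux slope and its plate-corrected score both differing from the plate sample mean at a set confidence after two filtering rounds, in either direction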;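 also: slope of fluorescence scaled to starting intensity during 10 to 20 s after thallium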
KCNK9 inh = blocks the human KCNK9 two-pore domain potassium channel. HEK293 KCNK9, FluxOR thallium flux fluorescence; active compounds read low. 310,000 compounds, 1.2% hits. Q9NPC2. AID 488922. B-score at 10 µM;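 active = ratio B-score over 3 SD below the library mean, with starting fluorescence within 5 SD of its mean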;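 also: negative B-score means less thallium flux so channel inhibition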
KCNQ1 pot = potentiates or activates the human KCNQ1 potassium channel. CHO-K1 KCNQ1, thallium flux FluxOR fluorescence; active compounds read high. B-score at 10 µM. P51787. 310,000 compounds, 0.35% hits;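 active = fluorescence ratio B-score, a plate-corrected score, at least three library SD, with initial intensity B-score within 5 SD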
Target sequence (P51787 whole entry, looked up): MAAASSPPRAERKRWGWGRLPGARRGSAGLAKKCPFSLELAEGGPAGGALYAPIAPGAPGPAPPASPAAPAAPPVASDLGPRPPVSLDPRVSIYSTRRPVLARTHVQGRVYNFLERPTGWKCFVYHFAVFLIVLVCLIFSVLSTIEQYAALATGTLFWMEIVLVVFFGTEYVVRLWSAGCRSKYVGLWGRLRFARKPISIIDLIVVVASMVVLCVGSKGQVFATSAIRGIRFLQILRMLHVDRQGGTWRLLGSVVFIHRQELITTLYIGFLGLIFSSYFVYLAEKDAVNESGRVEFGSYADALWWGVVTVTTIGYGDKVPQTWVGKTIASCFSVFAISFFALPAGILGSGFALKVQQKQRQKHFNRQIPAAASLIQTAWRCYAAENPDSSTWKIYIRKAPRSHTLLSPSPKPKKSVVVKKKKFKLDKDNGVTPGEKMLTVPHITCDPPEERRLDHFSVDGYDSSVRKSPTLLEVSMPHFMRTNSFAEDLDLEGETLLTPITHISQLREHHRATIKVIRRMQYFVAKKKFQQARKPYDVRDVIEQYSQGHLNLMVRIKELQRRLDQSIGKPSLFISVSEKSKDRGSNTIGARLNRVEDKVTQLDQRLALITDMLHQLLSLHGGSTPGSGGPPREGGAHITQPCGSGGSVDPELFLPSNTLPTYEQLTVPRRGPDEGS
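System: Stable KCNQ1 CHO-K1 line | Incubation: 90 min dye loading and 20 min compound exposure, both at room temperature | Measure: Ratio B score | Medium: Assay buffer for compound exposure, DMSO matched across wells | Compound dosing: Single-concentration screen | Probe or stimulus: K+/Tl+ depolarizing stimulus | Measured by: Kinetic FluxOR fluorescence, 10 s baseline plus 110 s post-stimulus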
KCNQ1 inh = blocks the human KCNQ1 potassium channel; P51787; CHO-K1 KCNQ1, FluxOR thallium flux fluorescence; active compounds read high; B-score at 10 µM; 310,000 compounds, 1.3% hits;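 active = compounds whose thallium flux B-score, printed positive for inhibition, exceeds three library SD while starting fluorescence stays within three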;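 also: channel opened by potassium depolarization with thallium stimulus after 20 min compound exposure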
KCNK9 inh conf = confirmation of human KCNK9 potassium channel inhibitors. 4,900 compounds, 43% hits. HEK293 KCNK9 cells, FluxOR thallium flux fluorescence. inhibition, % at 10 µM. shares compounds with KCNK9 inh;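 active = thallium signal inhibited by more than 5 SD of the compound-free buffer control wells, on both duplicate plates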;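 also: 0% = assay buffer control wells without compound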
Kir2-1 spec = tests whether KCNK9 modulators also affect mouse Kir2.1; inhibition, % at 10 µM; shares compounds with KCNK9 inh; Kir2.1 cells, FluxOR thallium flux fluorescence; 4,900 compounds, 4% hits;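 active = thallium signal drop more than 5 SD beyond the mean of the no-compound control wells, seen in both duplicate plates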;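 also: signal is fluorescence rise after thallium addition divided by baseline fluorescence; plate controls were assay buffer only for no effect and full block by chlorpromazine control for full effect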
HEK293 Tl ctr = non-induced cell nonspecific activity of KCNK9 modulators | 4,900 compounds, 40% hits | inhibition, % at 10 µM | shares compounds with KCNK9 inh | non-induced KCNK9-HEK293, FluxOR thallium flux;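 active = thallium signal drop beyond 5 SD of the untreated control mean, on both duplicate plates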;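 also: plate controls were buffer only IC0 wells for no effect and SID17386958 at its maximal inhibitory level for full effect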
Numbers without * were called inactive; i = inactive; · = no result shown. The list is not random: actives were taken first. Their share in the collection is about 4.1%.

SMILES	KCNK3 inh	hERG protect	KCC2 mod	KCNK9 inh	KCNQ1 pot	KCNQ1 inh	KCNK9 inh conf	Kir2-1 spec	HEK293 Tl ctr
COc1cccc(OCCNc2cc(Cl)ccc2[N+](=O)[O-])c1	i	-20	0.17	-12*	i	i	54%*	i	34%*
CC(=O)n1cc([C@H]2C=C(C(=O)NCc3ccccc3)O[C@@H](OCCCCO)C2)c2ccccc21	i	-13	-1.5	i	i	i	i	i	i
CCOc1ccc(S(=O)(=O)N(CC(=O)NCc2ccncc2)c2ccc(C)cc2)cc1	i	-4	·	i	i	i	·	·	·
CC(C)CN(C(=O)COC(=O)CSc1ccc(Br)cc1)C1CCS(=O)(=O)C1 (stereo not drawn)	i	·	·	·	·	·	·	·	·
Cc1noc(C)c1C(=O)NC1=NCCS1	i	-6	·	i	i	i	·	·	·
COc1ccc(-c2sc(Nc3ccccc3)n[n+]2-c2ccc(F)cc2)cc1Br	i	-30	·	i	i	i	·	·	·
O=C(CN1CCN(c2ccccn2)CC1)N1c2ccccc2Sc2ccc(C(F)(F)F)cc21	i	-11	-0.23	i	i	i	i	i	i
Cc1cccc(-c2noc(CN(C(=O)CCc3ccccc3)C(C)C)n2)c1	i	-6	-0.91	i	i	i	i	i	26%*
O=C(CN1C(=O)c2ccc([N+](=O)[O-])cc2C1=O)Nc1cc(S(=O)(=O)N2CCOCC2)ccc1Cl	i	-7	·	i	i	i	·	·	·
COc1ccccc1C(CC(=O)c1ccccc1)CC(=O)c1ccccc1	i	-11	0.28	-8.6*	i	i	30%*	i	31%*
COc1ccc(OC)c(CCNC(=O)c2ccc3c(c2)N(Cc2ccc(F)cc2)CCS3)c1	-10*	-11	·	-11*	i	7*	69%*	i	32%*
COc1ccc(CN(CC2CCC(C(=O)O)CC2)C(=S)Nc2ccc(C)c(Cl)c2)cc1 (stereo not drawn)	i	-35	-0.49	i	i	i	·	·	·
CC(C)c1ccc2nc(SCC(=O)NCC3CCCO3)c(C#N)cc2c1 (stereo not drawn)	i	-4	·	i	i	i	·	·	·
CCOC(=O)c1sc2nc(C)n(N)c(=O)c2c1C	i	-4	0.69	i	i	i	·	·	·
O=C(Oc1ccccc1)n1c(=S)oc2ccccc21	i	0	0.94	i	i	i	·	·	·
O=C(O)c1ccc(N=N/C(=N\Nc2ccc(C(=O)O)cc2)c2ccccc2)cc1	i	-7	·	i	i	i	·	·	·
COc1ccccc1CN(C)CC(=O)Nc1ccc(Cl)cc1C(F)(F)F	i	-10	0.16	-14*	i	i	49%*	i	42%*
O=C(Nc1ccccc1)N(Cc1ccccc1)CC(O)C(F)(F)F (stereo not drawn)	i	-12	-1	i	i	i	·	·	·
Cc1nn(-c2ccccc2)c2c1c(C)c(CCC(=O)N1CCOCC1)c(=O)n2C	i	-17	·	i	i	i	i	i	i
COCCn1c(Cc2ccccc2)nnc1SCC(=O)Nc1oc(C)c2c(C)n[nH]c(=O)c12	i	-6	·	i	i	i	·	·	·
Cc1csc2sc(-c3ccnc(SCC(=O)NCc4ccccc4)n3)c(C)c12	i	-10	-0.61	-9.2*	i	i	i	i	32%*
Cc1ccc([N+](=O)[O-])cc1NC(=O)C1CCN(S(C)(=O)=O)CC1	i	-8	1.3	i	i	i	·	·	·
CCN(CC)S(=O)(=O)c1ccc2c(c1)nc(SC(C)C(=O)NCC1CCCO1)n2CC (stereo not drawn)	i	-11	·	i	i	i	i	i	i
CC(C)c1ccc(OC(=O)c2cccc(S(=O)(=O)N3CCN(C)CC3)c2)cc1	i	-15	·	i	i	i	i	i	i
OC(CSc1c(Cl)cccc1Cl)CN1CCN(c2ccccc2F)CC1 (stereo not drawn)	i	-26	0.15	i	i	i	i	i	i
SMILES	KCNK3 inh	hERG protect	KCC2 mod	KCNK9 inh	KCNQ1 pot	KCNQ1 inh	KCNK9 inh conf	Kir2-1 spec	HEK293 Tl ctr
CC1CCCC2(C1)NC(=S)N(c1ccccc1)N2 (stereo not drawn)	i	-4	0.3	i	i	i	·	·	·
CC(C)S(=O)(=O)C1=NSC2=NC(=O)/C(=C\c3ccc(OC(=O)c4ccco4)cc3)C(=N)N21	i	-25	·	i	i	i	·	·	·
CC(CCCCCCCCC(=O)O)N(CCO)C(=O)OC(C)(C)C (stereo not drawn)	i	·	·	·	·	·	·	·	·
CCOC(=O)C1(CCCc2ccccc2)CCN(C2CCSCC2)CC1	i	-13	-0.81	i	i	i	i	i	i
Cc1noc(C)c1S(=O)(=O)N(C)CC(=O)Nc1ccc(F)cc1	i	-2	·	-11*	i	i	i	i	i
N=C1S/C(=C\c2ccco2)C(=O)N1c1ccc2c(c1)OCO2	i	-10	-0.75	i	i	i	·	·	·
CCCCN=C1NC(=O)C(CC(=O)NCCc2ccc(OC)cc2)S1 (stereo not drawn)	i	-13	-1.6	i	i	i	·	·	·
O=C(Nc1cc(Sc2ccccn2)cc([N+](=O)[O-])c1)c1cccc(Cl)c1	i	-11	-1.7	-10*	i	7*	41%*	i	40%*
Cc1ccc(C)c(C(=O)c2ccccc2NC(=O)c2ccccn2)c1	i	-6	·	i	i	i	·	·	·
COc1ccc(C(=O)C2CCCN(C(=O)c3ccc(CSC)o3)C2)cc1F (stereo not drawn)	i	-19	·	i	i	i	i	i	i
O=C1C(Cc2ccccc2)Nc2ncnc(N3CCCCC3)c2N1Cc1ccc(Cl)cc1 (stereo not drawn)	i	-8	·	-17*	i	i	76%*	i	34%*
Cc1ccc(OCC(=O)Nc2cccnc2Cl)cc1C	i	-8	·	i	i	i	·	·	·
O=C(NC(=S)Nc1cccnc1Cl)c1ccc(F)cc1	i	-9	·	i	i	i	·	·	·
CC(CC(=O)Nc1cccc(S(=O)(=O)N2CCCCC2)c1)c1ccccc1 (stereo not drawn)	i	·	·	·	·	·	·	·	·
CCOCCCNCC(O)c1ccccc1 (stereo not drawn)	i	-5	0.56	i	i	i	·	·	·
CCc1ccc(NC(=O)COC(=O)/C(=C/c2ccccc2OC)c2ccccc2)cc1	i	-7	0.16	i	i	i	i	i	i

Assay outcomes: PubChem BioAssay, several laboratories
